Measured values taken from ChEMBL document CHEMBL3259603, “Antiprotozoal activity and DNA binding of N-substituted N-phenylbenzamide and 1,3-diphenylurea bisguanidines” (Eur J Med Chem, 2014).
Activity calls are given as the source filed them. No cut-off for these calls is given here.

Columns and labels:
[1] = tested on: Trypanosoma brucei rhodesiense; assay: Antimicrobial activity against trypomastigote stage of Trypanosoma brucei rhodesiense STIB900 infected in rat L6 cells after 96 hrs by Alamar Blue assay; type: functional, organism-based; settings: STIB900, L6, 96 h
In short: (§1)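 Alamar blue-based viability assays were run on bloodstream T. b. rhodesiense STIB900 and on rat skeletal myoblast L6 cells. Podophyllotoxin was the reference drug for L6.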

[2] = Cytotoxicity against rat L6 cells; type: cell-based; in short: as §1
Plasmodium falciparum = assay: Antimicrobial activity against intraerythrocytic stage of Plasmodium falciparum NF54 infected in human erythrocytes by [3H]hypoxanthine incorporation assay; type: functional, organism-based
In short: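 Erythrocytic P. falciparum NF54 (chloroquine-sensitive) was tested with a [³H]hypoxanthine incorporation read-out.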

[3] = Binding affinity to 5'-biotin-CGCGCGCGTTTTCGCGCGCG-3' hairpin DNA (unknown origin) hairpin DNA after 5 mins by SPR analysis
In short: (§2)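 SPR at 25 °C in MES buffer (10 mM MES, 1 mM EDTA, 100 mM NaCl, 0.005% P20, pH 6.25). Biotinylated hairpins were captured on streptavidin chips to about 400 RU, with a blank reference flow cell. A compound dilution series (from 5 mM stocks) was injected at 20 µL/min with 5 min association and 5 min dissociation. Surfaces were regenerated with 200 mM NaCl/10 mM NaOH. Equilibrium constants came from fits to a one- or two-site model.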

[4] = Binding affinity to 5'-biotin-CGAATTCGTCTCCGAATTCG-3' hairpin DNA (unknown origin) after 5 mins by SPR analysis; in short: as §2
[5] = Selectivity index, ratio of CC50 for rat L6 cells to IC50 for Trypanosoma brucei rhodesiense; type: functional
In short: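 Selectivity index was calculated as L6 CC₅₀ divided by the T. b. rhodesiense IC₅₀, both from the Alamar blue assays.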

[6] = tested on: Trypanosoma brucei rhodesiense; assay: Antimicrobial activity against bloodstream form of Trypanosoma brucei rhodesiense STIB900 infected in acute HAT NMRI mouse model assessed as mean day of relapse at 20 mg/kg, ip administered for 4 days; type: functional; settings: route intraperitoneal
In short: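 Acute-stage mouse model infected with T. b. rhodesiense STIB900, in groups of four mice. Compound was formulated in 100% DMSO and diluted 10-fold in distilled water. It was given on four consecutive days from day 3 post-infection at 0.1 mL/10 g. Three infected mice were left untreated. Parasitaemia was checked in tail-blood smears up to day 60; relapse-free mice were counted as cured. Mean relapse day is the post-infection day of relapse.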

[7] = Selectivity ratio of K for 5'-biotin-CGAATTCGTCTCCGAATTCG-3' hairpin DNA (unknown origin) to K for 5'-biotin-CATATATATCCCCATATATATG-3' hairpin DNA (unknown origin)
[8] = Selectivity index, ratio of CC50 for rat L6 cells to IC50 for Plasmodium falciparum NF54
[9] = Binding affinity to 5'-biotin-CATATATATCCCCATATATATG-3' hairpin DNA (unknown origin) after 5 mins by SPR analysis; in short: as §2
Mus musculus = assay: Acute toxicity in NMRI mouse infected with bloodstream form of Trypanosoma brucei rhodesiense STIB900 at 20 mg/kg, ip administered for 4 days; type: organism-based; parameters: dose 20 mg/kg, route intraperitoneal; settings: in vivo, 96 h
Trypanosoma brucei = assay: Antimicrobial activity against Trypanosoma brucei GVR35 infected in NMRI mouse late stage model at 20 mg/kg, ip administered for 5 days; type: functional, organism-based; parameters: dose 20 mg/kg
[10] = tested on: Trypanosoma brucei rhodesiense; assay: Antimicrobial activity against bloodstream form of Trypanosoma brucei rhodesiense STIB900 infected in acute HAT NMRI mouse model assessed as mean day of relapse at 5 mg/kg, ip administered for 4 days; type: functional; settings: route intraperitoneal
[11] = tested on: Trypanosoma brucei rhodesiense; assay: Antimicrobial activity against bloodstream form of Trypanosoma brucei rhodesiense STIB900 infected in acute HAT NMRI mouse model assessed as mean day of relapse at 50 mg/kg, po administered for 4 days; type: functional

| IC50 [1] [µM] | IC50 (Plasmodium falciparum) [µM] | K [3] [×10⁵ /M] | K [4] [×10⁵ /M] | Selectivity ratio [7] | K [9] [×10⁵ /M] | Structure (SMILES) | CC50 [2] [µM] | Ratio CC50/IC50 [5] | Time [6] [days] | Ratio CC50/IC50 [8] | Activity (Mus musculus) | Activity (Trypanosoma brucei) | Time [10] [days] | Time [11] [days] |
| --- | --- | --- | --- | --- | --- | --- | --- | --- | --- | --- | --- | --- | --- | --- |
| 56 | 7.49 | – | – | – | – | CO/N=C(\N)Nc1ccc(NC(=O)c2ccc(N/C(N)=N/OC)cc2)cc1 | 141 | – | – | – | – | – | – | – |
| 0.011 | 0.446 | < 1 | 9.8 | 2.5 | 4 | CC(C)/N=C(\N)Nc1ccc(NC(=O)c2ccc(N/C(N)=N/C(C)C)cc2)cc1.Cl | 103 | 9364 | >60 | 231 | – | – | – | – |
| 4.88 | 3.58 | – | – | – | – | N/C(=N\O)Nc1ccc(NC(=O)c2ccc(N/C(N)=N/O)cc2)cc1 | 100 | – | – | – | – | – | – | – |
| 51.4 | 42.6 | – | – | – | – | N/C(=N\OC1CCCCO1)Nc1ccc(NC(=O)c2ccc(N/C(N)=N/OC3CCCCO3)cc2)cc1 (configuration not stated) | 160 | – | – | – | – | – | – | – |
| 0.264 | 0.192 | – | – | – | – | C/N=C(\N)Nc1ccc(NC(=O)Nc2ccc(N/C(N)=N/C)cc2)cc1.Cl | 177 | 670 | – | 922 | – | – | – | – |
| 0.177 | 1.02 | – | – | – | – | C/N=C(\N)Nc1ccc(NC(=O)c2ccc(N/C(N)=N/C)cc2)cc1.Cl | 173 | 977 | – | 169 | – | – | – | – |
| 3.13 | 2.83 | – | – | – | – | N/C(=N\OCc1ccccc1)Nc1ccc(NC(=O)c2ccc(N/C(N)=N/OCc3ccccc3)cc2)cc1 | 6.6 | – | – | – | – | – | – | – |
| 0.009 | 0.232 | < 1 | 8.1 | 1.5 | 5.2 | CC/N=C(\N)Nc1ccc(NC(=O)c2ccc(N/C(N)=N/CC)cc2)cc1.Cl | 118 | 13111 | >60 | 509 | – | – | – | – |
| – | – | – | – | – | – | N=C(N)Nc1ccc(NC(=O)c2ccc(NC(=N)N)cc2)cc1 | – | – | – | – | – | inactive | >60 | >60 |
| – | – | – | – | – | – | Nc1nc(N)nc(Nc2ccc([As]3SCC(CO)S3)cc2)n1 (configuration not stated) [MELARSOPROL] | – | >1000 | – | – | – | – | – | – |

| Structure (SMILES) | IC50 [1] [µM] | IC50 (Plasmodium falciparum) [µM] | K [3] [×10⁵ /M] | K [4] [×10⁵ /M] | Selectivity ratio [7] | K [9] [×10⁵ /M] | CC50 [2] [µM] | Ratio CC50/IC50 [5] | Time [6] [days] | Ratio CC50/IC50 [8] | Activity (Mus musculus) | Activity (Trypanosoma brucei) | Time [10] [days] | Time [11] [days] |
| --- | --- | --- | --- | --- | --- | --- | --- | --- | --- | --- | --- | --- | --- | --- |
| CC(C)/N=C(\N)Nc1ccc(NC(=O)Nc2ccc(N/C(N)=N/C(C)C)cc2)cc1.Cl | 0.049 | 0.437 | – | – | – | – | 126 | 2571 | 10 | 288 | Toxic | – | – | – |
| CC/N=C(\N)Nc1ccc(NC(=O)Nc2ccc(N/C(N)=N/CC)cc2)cc1.Cl | 0.09 | 0.397 | – | 0.19 | – | 0.15 | 116 | 1289 | 18.3 | 292 | Toxic | – | – | – |
